# Measured values published in article PMC3355950 (The Journal of Neuroscience, 2012).
# Key:
# GluN1/GluN2A = GluN1/GluN2A (Rattus norvegicus, UniProt P35439+Q00959); assay: Whole-cell voltage-clamp recordings, HEK293 cells, rapid solution exchange; assay type: cell-based; conditions: 50 μM glutamate
# Procedure, shortened: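 HEK293 cells were plated on poly-D-lysine coverslips about 48 h ahead and calcium-phosphate cotransfected with GluN1, GluN2A and GFP (1:1:1). 200 μM D,L-APV and 200 μM 7-chlorokynurenic acid were added after transfection. Whole-cell recording was done about 24 h later at −60 mV and 23°C on lifted cells with piezo-driven theta-glass exchange.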
# [1] = test system: GluN2B-containing NMDA receptors; conditions: ref Williams, 1993; cited from earlier work
# [2] = brief application (10 ms) of 1000 μM glycine, antagonist 0.3 μM
# GluN1/GluN2A, sequence (Q00959 23-1464, other chains not shown): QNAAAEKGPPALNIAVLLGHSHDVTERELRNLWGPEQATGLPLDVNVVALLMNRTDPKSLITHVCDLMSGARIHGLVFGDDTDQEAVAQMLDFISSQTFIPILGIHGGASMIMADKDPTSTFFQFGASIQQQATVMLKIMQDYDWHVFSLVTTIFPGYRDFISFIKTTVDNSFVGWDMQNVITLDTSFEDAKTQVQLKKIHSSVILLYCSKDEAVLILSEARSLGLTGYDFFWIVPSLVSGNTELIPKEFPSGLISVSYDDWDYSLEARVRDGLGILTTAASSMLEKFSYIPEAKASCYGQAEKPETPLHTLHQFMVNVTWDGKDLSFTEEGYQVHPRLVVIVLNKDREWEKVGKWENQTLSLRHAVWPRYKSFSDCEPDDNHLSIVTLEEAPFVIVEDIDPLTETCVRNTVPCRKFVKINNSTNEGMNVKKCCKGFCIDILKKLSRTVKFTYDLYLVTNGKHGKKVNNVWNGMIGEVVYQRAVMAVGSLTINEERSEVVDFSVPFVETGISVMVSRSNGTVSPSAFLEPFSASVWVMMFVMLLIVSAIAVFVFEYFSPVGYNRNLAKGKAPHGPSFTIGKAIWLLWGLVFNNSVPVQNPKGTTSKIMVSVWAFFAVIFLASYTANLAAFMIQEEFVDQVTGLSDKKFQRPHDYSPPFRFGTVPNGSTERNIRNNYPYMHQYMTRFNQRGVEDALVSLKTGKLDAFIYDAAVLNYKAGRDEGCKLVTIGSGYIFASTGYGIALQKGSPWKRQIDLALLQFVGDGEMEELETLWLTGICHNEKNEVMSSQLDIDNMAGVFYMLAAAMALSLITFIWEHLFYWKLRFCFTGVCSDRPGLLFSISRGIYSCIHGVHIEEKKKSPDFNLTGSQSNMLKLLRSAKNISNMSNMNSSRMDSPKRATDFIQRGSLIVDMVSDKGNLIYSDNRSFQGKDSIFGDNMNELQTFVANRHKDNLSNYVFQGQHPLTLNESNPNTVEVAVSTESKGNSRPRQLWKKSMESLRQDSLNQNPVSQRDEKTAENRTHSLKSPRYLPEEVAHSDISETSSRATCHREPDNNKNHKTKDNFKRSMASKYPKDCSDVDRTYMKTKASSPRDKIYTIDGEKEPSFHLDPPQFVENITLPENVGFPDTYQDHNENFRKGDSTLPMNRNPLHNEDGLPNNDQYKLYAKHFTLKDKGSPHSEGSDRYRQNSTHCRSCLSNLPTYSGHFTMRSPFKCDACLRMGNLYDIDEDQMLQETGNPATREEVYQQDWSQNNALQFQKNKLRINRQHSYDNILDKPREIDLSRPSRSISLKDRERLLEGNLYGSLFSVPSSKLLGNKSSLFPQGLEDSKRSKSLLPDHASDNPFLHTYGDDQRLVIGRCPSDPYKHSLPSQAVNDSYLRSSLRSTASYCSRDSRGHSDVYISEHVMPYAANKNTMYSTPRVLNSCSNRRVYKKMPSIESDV
smiles,measurement,setting,value
"O=C(O)c1cc(O)c2ccc(Cl)cc2n1 [7CKA, 7-chlorokynurenic acid]",% fast,GluN1/GluN2A; [2],34 ± 6%
same,τfast,GluN1/GluN2A; [2],46 ± 7 ms
same,τslow,GluN1/GluN2A; [2],158 ± 10 ms
same,"deactivation time constant, mono-exponential fit (τslow)","GluN1/GluN2A; long application (5 seconds) of 1000 μM glycine, antagonist 0.3 μM",128 ± 14 ms
"O=C(O)c1cc(O)c2c(Cl)cc(Cl)cc2n1 [DCKA, 7,5-dichlorokynurenic acid]",Peak response to a brief glycine application,"GluN1/GluN2A; 0.3 μM, 1 mM glycine 10 ms",43 ± 13 % of control
same,Effect on deactivation time course,"GluN1/GluN2A; 0.3 μM, brief (10 ms) or long (5 seconds) 1 mM glycine",did not alter the deactivation time course
CC(C(O)c1ccc(O)cc1)N1CCC(Cc2ccccc2)CC1 (stereo not shown) [ifenprodil],selectivity for GluN2B-containing NMDA receptors,[1],over 500 fold
